# EBI2 block: EBI2 receptor antagonists, beta-arrestin recruitment, primary screen, cell-based, luminescence, 7a,25-OHC stimulation, uHTS. G-protein coupled receptor 183 (Homo sapiens), P32249. 7a,25-OHC stimulated. inhibition, % at 5 µM. 0.81% of 360,000 active; in the data active = inhibition above about 38%;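 also: enzyme fragment complementation signal reports receptor beta-arrestin coupling in cells; 0% = agonist plus DMSO wells and 100% = wells without agonist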
# CCR6 antag: CCR6 receptor antagonists, primary screen, cell-based, CHO-K1, luminescence, beta-arrestin, uHTS | 0.49% of 340,000 active | inhibition, % at 20 µM | CHO-K1 CCR6 PathHunter beta-arrestin, CCL20-stimulated | AID 493098, 2011;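 active = compounds whose inhibition of the agonist-driven luminescence signal at 20 µM reaches about 50%, limit read from the data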;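 also: cells stimulated with CCL20 at 14 nM final; plate controls were DMSO with CCL20 for no effect and DMSO without agonist for full effect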
# APJ ag: agonists of human apelin receptor APJ, primary screen, CHO-K1 cells, PathHunter beta-arrestin, luminescence. 0.11% of 330,000 active. P35414. 0% DMSO wells, 100% apelin. AID 2520, 2010. activation, % at 20 µM;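 active = activation more than six SD over the plate average, tested at 20 µM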;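 also: 0% = DMSO alone and 100% = apelin-13 at 10 nM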
# Target sequence (P35414 whole entry, looked up): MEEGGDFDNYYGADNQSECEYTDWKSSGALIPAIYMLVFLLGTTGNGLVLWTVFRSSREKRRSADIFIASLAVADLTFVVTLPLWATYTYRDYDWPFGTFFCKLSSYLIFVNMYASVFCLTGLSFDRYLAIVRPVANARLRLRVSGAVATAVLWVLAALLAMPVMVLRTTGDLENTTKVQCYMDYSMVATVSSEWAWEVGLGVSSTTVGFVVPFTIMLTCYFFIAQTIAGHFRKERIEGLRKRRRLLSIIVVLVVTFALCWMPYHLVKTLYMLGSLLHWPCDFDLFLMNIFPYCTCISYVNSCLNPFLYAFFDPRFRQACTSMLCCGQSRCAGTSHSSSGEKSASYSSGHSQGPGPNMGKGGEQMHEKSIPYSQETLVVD
#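 Assay system: CHO-K1 cells stably expressing ProLink-tagged human APJ and arrestin–beta-gal acceptor. Compound dosing: 20 µM single point, 1% DMSO. Times: 16-18 h seeding, 90 min dark compound exposure, 60 min detection. Detection: beta-gal luminescence. Evaluation: APJ–arrestin association signal. Controls: negative DMSO alone, positive Apelin-13 at 10 nM.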
# CXCR6 inh: CXCR6 receptor inhibitors, primary screen, cell-based, beta-arrestin, luminescence, CHO-K1 PathHunter, 1536-well. C-X-C chemokine receptor type 6 (Homo sapiens), O00574. inhibition, % at 20 µM. 0.36% of 360,000 active. AID 602244, 2012; in the data active = inhibition above about 34%, passing the limit was not always enough;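 also: antagonist mode with CXCL16 agonist at 10 nM final; 0% = 10 nM CXCL16 with DMSO and 100% = unstimulated wells without agonist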
# TAG inh: inhibitors of triacylglycerol accumulation, primary screen, cell-based, uHTS, fluorescence, H9c2 | H9c2 cells, Nile Red lipid (TAG) fluorescence; cells loaded with 200 µM oleic acid | inhibition, % at 12.5 µM | 0.66% of 230,000 active;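 active = pattern-corrected inhibition of lipid staining of at least 50% with the nuclear-stain viability signal not falling by more than 50%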;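 also: 0% = DMSO wells and 100% = triacsin C control wells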
# APJ antagonist: antagonists of human apelin receptor APJ, primary screen, CHO-K1 cells, beta-arrestin complementation, luminescence; AID 2521, 2010; inhibition, % at 20 µM; P35414; 0.32% of 330,000 active;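 active = inhibition above about 40% at 20 µM, limit read from the data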;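 also: cells challenged with 10 nM apelin-13 agonist together with compound; plate controls were apelin-13 plus DMSO wells for no effect and DMSO wells lacking apelin-13 for full effect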
# TAG conf: triacylglycerol accumulation inhibitors, retest, confirmation, cell-based, single concentration, Nile Red fluorescence, H9c2; shares compounds with TAG inh; H9c2 lipid accumulation; cells loaded with 200 µM oleic acid; inhibition, % at 12.5 µM; 71% of 990 active;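 active = mean inhibition across replicates of 40% or more; inactive = mean inhibition below 40%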;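 also: plate controls were DMSO only wells for no effect and Triacsin C treated wells for full effect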
# * = called active by the depositor; . = no result shown. In the library only some 1.9% were active in any assay of this set; here they are far more common.
SMILES,EBI2 block,CCR6 antag,APJ ag,CXCR6 inh,TAG inh,APJ antagonist,TAG conf
Cc1cc(C)n(-c2nc3c(c(=O)[nH]c(=O)n3C)n2CC(O)COc2ccc(Cl)cc2Cl)n1 (centres undefined),7,4,-3,1,82*,-4,74*
COc1ccc(-n2cc(CN3CCCC3)c(-c3cccc(F)c3)n2)cc1,-6,6,-1,5,80*,9,25
CCCCC1(CO)C(=O)N(c2ccccc2)N(c2ccccc2)C1=O,-2,7,-5,7,3,-5,.
C#CCN(C[C@H]1[C@H](OC(=O)NCCCCCC)[C@H](OC(=O)NCCCCCC)C[C@@H](C(=O)OC)[C@H]1C(=O)OC)S(=O)(=O)c1ccc(C)cc1,16,.,.,0,80*,.,88*
CC(C)(CNC(=O)c1ccc(Br)o1)CNC(=O)c1ccc(Br)o1,6,-15,4,0,.,10,.
COc1cc(C(=O)N2CCN(c3cc(Cl)ccc3Cl)CC2)cc(OC)c1OC,-7,7,3,1,54*,11,65*
CC(=O)c1ccc(-c2cnc3c(NC=O)cc(-c4ccc(C(=O)NC5CC5)cc4)cn23)cc1,1,.,.,-12,54*,.,52*
COc1cc(OC)c2c(-c3ccccc3)cc(=O)oc2c1C(CCN1CCCC(C)C1)c1ccc2c(c1)OCO2 (centres undefined),-6,16,2,8,69*,30,51*
O=C(Nc1ccc(-c2csc(Nc3ccccc3)n2)cc1)c1cccc(C(F)(F)F)c1,23,6,-1,-2,75*,-12,83*
O=c1nc(Nc2ccccc2)sc2ccc([N+](=O)[O-])cc12,-3,11,-3,-5,-3,-22,.
O=C(CN(C(=O)c1csnn1)c1ccc(Cl)cc1)NCc1ccc2c(c1)OCO2,0,7,-1,3,.,-11,.
N#C/C(=N\Nc1ccccc1)C(N)=S,-15,15,-6,12,-1,22,.
Cn1c(=S)[nH]c2sc3c(c2c1=O)CCC(C(C)(C)C)C3 (centres undefined),12,.,-2,6,.,14,.
CCC(C)(C)C1CCC2(CC1)NC(=O)N(CC(=O)NCCc1ccc(OC)c(OC)c1)C2=O (centres undefined),-7,1,-2,-4,53*,-1,50*
O=C(NCCCCCCCN1CCCCCCC1)C(C1CCCCC1)C1CCCCC1,2,-3,.,0,70*,.,51*
CC(C)CC(N)c1csc(NC(=O)Nc2ccccc2Cc2ccccc2)n1 (centres undefined),6,.,.,0,114*,.,69*
CCOc1ccc(C2=Nc3ccccc3C(c3ccc(N4CCOCC4)cc3)=NN2)cc1,7,2,-2,-7,73*,13,53*
CC(=O)OCC(=O)[C@@]12OC3(CCCC3)O[C@@H]1C[C@H]1[C@@H]3CCC4=CC(=O)C=C[C@]4(C)[C@@]3(F)[C@@H](O)C[C@@]12C,5,6,-1,-7,57*,11,64*
O=[N+]([O-])c1cccc(-c2nc(-c3ccccc3)c(-c3cccs3)[nH]2)c1,6,-4,-3,7,.,-1,.
CCN(CC)C(=O)c1sc2[nH]c(=S)n(-c3ccccc3)c(=O)c2c1C,-2,9,0,-1,.,14,.
O=C1C=C(c2cccc(CO)c2)C[C@@H](c2ccc(Cl)cc2)C1,37,14,-2,-2,11,16,.
COCCNC(=S)N/N=C(\C)c1ccc(Cl)c(Cl)c1,2,15,-4,1,15,11,.
CC(=O)c1ccc(Nc2nc(C(N)C3CCCCC3)cs2)cc1 (centres undefined),34,.,.,-1,14,.,.

# Compound activity (PubChem)
